Data from ChEMBL document CHEMBL4354861, “Re-Evaluating the Mechanism of Action of α,β-Unsaturated Carbonyl DUB Inhibitors b-AP15 and VLX1570: A Paradigmatic Example of Unspecific Protein Cross-linking with Michael Acceptor Motif-Containing Drugs” (J Med Chem, 2020).
Calls of active or inactive are those of the source. The calls are words filed in the database; no cut-off is given here.

Columns and labels:
[1] = biological target: T1, Ubiquitin carboxyl-terminal hydrolase isozyme L5 (Homo sapiens) (UniProt Q9Y5K5); assay: Inhibition of UCH-37 in intact human HeLa cells assessed as induction of formation of high molecular weight complexes with USP14 at 10 uM incubated for 2 hrs in presence of glutathione by immunoblot analysis; assay type: cell-based
T1 sequence (whole entry): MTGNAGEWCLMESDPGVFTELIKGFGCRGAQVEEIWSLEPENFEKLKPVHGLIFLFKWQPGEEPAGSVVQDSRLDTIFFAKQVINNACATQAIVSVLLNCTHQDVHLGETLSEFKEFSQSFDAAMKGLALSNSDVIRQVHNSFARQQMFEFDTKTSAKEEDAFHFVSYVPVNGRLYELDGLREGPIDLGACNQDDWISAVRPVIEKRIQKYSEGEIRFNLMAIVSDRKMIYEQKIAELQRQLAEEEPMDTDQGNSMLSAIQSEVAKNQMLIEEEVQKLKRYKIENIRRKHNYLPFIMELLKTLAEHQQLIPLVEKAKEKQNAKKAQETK
How it was run: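 Intact HeLa cells (DMEM, 10% FBS, about 80% confluent) treated 2 h with vehicle or 10 μM compound, with or without 10 mM DTT or 10 mM GSH. Cells washed in cold PBS and lysed in RIPA with protease and phosphatase inhibitors. High-MW species detected by SDS-PAGE immunoblot; shorter exposures served as loading control.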

[2] = test system: HeLa; assay: Inhibition of deubiquitinase in human HeLa cell extracts assessed as increase in high molecular weight protein complexes at 10 uM incubated for 2 hrs by SDS-PAGE and Coomassie Blue staining based method; assay type: cell-free
[3] = biological target: Ubiquitin thioesterase OTUB1 (Homo sapiens) (UniProt Q96FW1); assay: Inhibition of recombinant human His6-Otubain-1 assessed as reduction in cleavage of luminescent substrate Ub-AML at 100 uM
Chain of Ubiquitin thioesterase OTUB1 (Homo sapiens) (Q96FW1 whole entry): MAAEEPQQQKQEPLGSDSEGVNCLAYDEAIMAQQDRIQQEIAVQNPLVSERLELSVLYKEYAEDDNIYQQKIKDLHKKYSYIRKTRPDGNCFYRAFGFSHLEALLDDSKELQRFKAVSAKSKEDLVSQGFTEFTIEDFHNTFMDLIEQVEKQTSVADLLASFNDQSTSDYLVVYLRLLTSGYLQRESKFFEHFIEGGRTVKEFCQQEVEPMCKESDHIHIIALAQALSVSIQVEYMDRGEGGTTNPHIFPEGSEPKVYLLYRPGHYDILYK
How it was run: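 Purified recombinant DUBs assayed with Ub-AML as luminescent substrate, using the Glo reagent protocol and read on a microplate luminometer.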

`C=CC(=O)N1C/C(=C\c2ccc([N+](=O)[O-])cc2)C(=O)/C(=C/c2ccc([N+](=O)[O-])cc2)C1` was tested, and the inhibition [1] was “inactive”, the inhibition [2] was “Active” and the inhibition [3] was “Active”.
